The source of these data is ChEMBL document CHEMBL1145047, “Design, synthesis, and evaluation of substituted phenylpropanoic acid derivatives as human peroxisome proliferator activated receptor activators. Discovery of potent and human peroxisome proliferator activated receptor alpha subtype-selective activators” (J Med Chem, 2003).

pEC50: −log10 of the molar value. Calls of active or inactive are those of the source. The rule behind the calls is not given here.

Test [1] deals with Rattus norvegicus. Nature of the test: In vivo percent reduction on FFA of the rat at 3 mg/kg after 5 days. Type of test: functional. An outline of the steps:
(§1)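 Male Sprague-Dawley rats, 11 weeks old, fed standard chow and water ad libitum. Drug or vehicle suspended in 0.5% w/v arabic gum and given orally once daily at 0.3, 3 or 30 mg/kg; duration is 4 days in the methods and 5 days in the table. Plasma taken in the fed state. TG, FFA and total cholesterol measured enzymatically. HDL obtained by precipitation; LDL+VLDL = total minus HDL cholesterol. Values are mean percent reduction, N = 5 or 6.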

Test [2] deals with Rattus norvegicus. As to the kind of experiment: In vivo percent reduction on FFA of the rat at 30 mg/kg after 5 days. Format: functional. An outline of the steps: as §1
For test [3], the system named is Rattus norvegicus. As to the kind of experiment: In vivo percent reduction on LDL+VLDL of the normal rat at 0.3 mg/kg. Format: functional. Summed up:
as §1

Test [4] relates to Rattus norvegicus. As to the kind of experiment: In vivo percent reduction on LDL+VLDL of the normal rat at 30 mg/kg. Type of test: functional. An outline of the steps: as §1
The test system of test [5] is Rattus norvegicus. As to the kind of experiment: In vivo percent reduction on LDL+VLDL of the normal rat at 3 mg/kg. Type of test: functional. Summed up:
as §1

Test [6] relates to Rattus norvegicus. Nature of the test: In vivo percent reduction on LDL+VLDL of the rat at 0.3 mg/kg after 5 days. Format: functional. An outline of the steps: as §1
The test system of test [7] is Rattus norvegicus. As to the kind of experiment: In vivo percent reduction on LDL+VLDL of the rat at 3 mg/kg after 5 days. Format: functional. An outline of the steps: as §1
Test [8] concerns Rattus norvegicus. Nature of the test: In vivo percent reduction on LDL+VLDL of the rat at 30 mg/kg after 5 days. Format: functional. Summed up: as §1
For test [9], the system named is Rattus norvegicus. As to the kind of experiment: In vivo percent reduction on TG of the normal rat at 0.3 mg/kg. Type of test: functional. An outline of the steps:
as §1

Test [10] has as its system Rattus norvegicus. As to the kind of experiment: In vivo percent reduction on TG of the normal rat at 3 mg/kg. Format: functional. An outline of the steps: as §1
Test [11] concerns Rattus norvegicus. Nature of the test: In vivo percent reduction on TG of the normal rat at 30 mg/kg. Format: functional. An outline of the steps: as §1
The subject of test [12] is Rattus norvegicus. Nature of the test: In vivo percent reduction on TG of the rat at 0.3 mg/kg after 5 days. Type of test: functional. An outline of the steps: as §1
The test system of test [13] is Rattus norvegicus. As to the kind of experiment: In vivo percent reduction on TG of the rat at 3 mg/kg after 5 days. Type of test: functional. Summed up:
as §1

Test [14] has as its system Rattus norvegicus. As to the kind of experiment: In vivo percent reduction on TG of the rat at 30 mg/kg after 5 days. Type of test: functional. Summed up: as §1
The test system of test [15] is Rattus norvegicus. As to the kind of experiment: In vivo percent reduction on total cholesterol of the normal rat at 0.3 mg/kg. Type of test: functional. Summed up:
as §1

Test [16] deals with Rattus norvegicus. As to the kind of experiment: In vivo percent reduction on total cholesterol of the normal rat at 30 mg/kg. Format: functional. Summed up: as §1
For test [17], the system named is Rattus norvegicus. As to the kind of experiment: In vivo percent reduction on total cholesterol of the normal rat at 3 mg/kg. Type of test: functional. Summed up: as §1
For test [18], the system named is Rattus norvegicus. As to the kind of experiment: In vivo percent reduction on total cholesterol of the rat at 0.3 mg/kg after 5 days. Format: functional. An outline of the steps: as §1
The test system of test [19] is Rattus norvegicus. As to the kind of experiment: In vivo percent reduction on total cholesterol of the rat at 3 mg/kg after 5 days. Format: functional. Summed up:
as §1

The test system of test [20] is Rattus norvegicus. As to the kind of experiment: In vivo percent reduction on total cholesterol of the rat at 30 mg/kg after 5 days. Format: functional. Summed up: as §1
For test [21], the system named is Rattus norvegicus. As to the kind of experiment: In vivo percent reduction on FFA of the rat at 0.3 mg/kg after 5 days. Format: functional. An outline of the steps:
as §1

Test [22] has as its system Rattus norvegicus. Nature of the test: In vivo percent reduction on FFA of the normal rat at 0.3 mg/kg. Format: functional. Summed up:
as §1

The subject of test [23] is Rattus norvegicus. As to the kind of experiment: In vivo percent reduction on FFA of the normal rat at 30 mg/kg. Type of test: functional. Summed up: as §1
For test [24], the system named is Rattus norvegicus. As to the kind of experiment: In vivo percent reduction on FFA of the normal rat at 3 mg/kg. Format: functional. An outline of the steps:
as §1

Test [25] deals with T1, Peroxisome proliferator-activated receptor delta (Homo sapiens) (UniProt Q03181).
T1 sequence (whole entry): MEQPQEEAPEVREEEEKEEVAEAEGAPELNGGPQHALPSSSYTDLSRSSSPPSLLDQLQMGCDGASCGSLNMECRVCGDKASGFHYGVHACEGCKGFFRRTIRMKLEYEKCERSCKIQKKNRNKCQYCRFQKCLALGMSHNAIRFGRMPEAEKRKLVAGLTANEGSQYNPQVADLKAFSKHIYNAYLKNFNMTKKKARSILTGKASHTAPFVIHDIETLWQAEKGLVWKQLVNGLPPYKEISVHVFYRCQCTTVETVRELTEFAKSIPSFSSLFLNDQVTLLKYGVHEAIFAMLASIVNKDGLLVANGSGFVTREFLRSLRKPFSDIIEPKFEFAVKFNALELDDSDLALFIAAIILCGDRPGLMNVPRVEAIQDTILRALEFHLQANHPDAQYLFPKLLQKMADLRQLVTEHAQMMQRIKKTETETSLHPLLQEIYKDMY
Nature of the test: In vitro effective concentration for agonist activity on human Peroxisome proliferator activated receptor delta-GAL4 chimeric receptor in transfected CHO-K1 cells at 10 uM; inactive.

Test [26] concerns the target T1, Peroxisome proliferator-activated receptor delta (Homo sapiens). Nature of the test: In vitro In vitro effective concentration for agonist activity on human Peroxisome proliferator activated receptor delta-GAL4 chimeric receptor in transfected CHO-K1 cells at 10 uM; inactive. Type of test: functional, cell-based.
The target of test [27] is T2, Peroxisome proliferator-activated receptor gamma (Homo sapiens) (UniProt P37231).
T2 sequence (whole entry): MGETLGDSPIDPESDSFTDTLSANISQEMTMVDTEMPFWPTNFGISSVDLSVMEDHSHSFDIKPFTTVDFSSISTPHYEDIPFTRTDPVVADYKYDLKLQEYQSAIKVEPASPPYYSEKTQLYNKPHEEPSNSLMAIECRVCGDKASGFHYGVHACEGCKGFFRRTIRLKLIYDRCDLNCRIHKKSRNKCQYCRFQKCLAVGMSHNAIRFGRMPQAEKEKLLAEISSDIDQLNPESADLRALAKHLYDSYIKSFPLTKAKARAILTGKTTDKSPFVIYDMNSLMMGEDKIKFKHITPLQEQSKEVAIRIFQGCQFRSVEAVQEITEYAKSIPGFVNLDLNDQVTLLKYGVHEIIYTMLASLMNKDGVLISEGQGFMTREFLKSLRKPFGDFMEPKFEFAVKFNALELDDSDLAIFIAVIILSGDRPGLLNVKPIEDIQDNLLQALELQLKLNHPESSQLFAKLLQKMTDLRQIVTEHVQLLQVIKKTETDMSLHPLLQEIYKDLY
As to the kind of experiment: In vitro effective concentration for agonist activity on human Peroxisome proliferator activated receptor gamma-Gal4 chimeric receptor in transfected CHO-K1 cells at 10 uM. Type of test: functional, cell-based.

Test [28] concerns the target T3, Peroxisome proliferator-activated receptor alpha (Homo sapiens) (UniProt Q07869).
T3 sequence (whole entry): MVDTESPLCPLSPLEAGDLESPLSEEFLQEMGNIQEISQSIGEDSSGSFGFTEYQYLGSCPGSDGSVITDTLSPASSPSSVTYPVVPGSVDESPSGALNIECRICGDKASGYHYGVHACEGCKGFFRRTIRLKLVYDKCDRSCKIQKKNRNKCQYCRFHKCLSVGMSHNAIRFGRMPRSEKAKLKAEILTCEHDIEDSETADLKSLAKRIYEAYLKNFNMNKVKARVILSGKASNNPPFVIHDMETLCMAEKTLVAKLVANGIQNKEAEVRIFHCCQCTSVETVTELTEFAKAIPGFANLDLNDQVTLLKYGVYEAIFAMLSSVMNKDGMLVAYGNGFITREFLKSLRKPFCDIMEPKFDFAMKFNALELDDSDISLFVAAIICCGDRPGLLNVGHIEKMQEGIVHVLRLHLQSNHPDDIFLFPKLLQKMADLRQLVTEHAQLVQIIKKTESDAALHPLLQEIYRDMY
Nature of the test: Agonist activity on Gal4 chimeric human Peroxisome proliferator activated receptor alpha expressed in CHO-K1 cells. Type of test: functional, cell-based. Summed up:
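GAL4–human PPAR LBD chimera, reporter assay in CHO-K1 cells. Cells seeded at 5 × 10⁴/well in Ham's F12 with 10% FCS for 24 h at 37 °C. Cotransfected for 2 h (lipofectamine) per well with 40 ng GAL4/PPAR LBD, 400 ng pFR-Luc and 5 ng pRL-TK. Compounds applied for 20 h at 37 °C, then luciferase read from cell lysates. EC50 is 50% of maximal reporter activity, from curve fit, n = 3.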

The target of test [29] is T4, Peroxisome proliferator-activated receptor delta (Homo sapiens, UniProt Q03181).
T4 sequence (Q03181 whole entry): T1 sequence (whole entry)
As to the kind of experiment: Agonist activity on Gal4 chimeric human Peroxisome proliferator activated receptor delta expressed in CHO-K1 cells. Format: functional, cell-based.

On to `CC[C@@H](Cc1ccc(OC)c(C(=O)NCc2ccc(C(F)(F)F)cc2)c1)C(=O)O`, for which the Reduction in the test with Rattus norvegicus [1] was found to be 28%; in the test on Rattus norvegicus [2], 69%; with Rattus norvegicus [3], 46%; in the test on Rattus norvegicus [4], 58%; with Rattus norvegicus [5], 56%; in the test with Rattus norvegicus [6], 29%. For the same compound, the Reduction with Rattus norvegicus [7] is listed as 58%; with Rattus norvegicus [8], 60%; with Rattus norvegicus [9], -1%; with Rattus norvegicus [10], 26%; with Rattus norvegicus [11] it was 33%; in the test on Rattus norvegicus [12], 15%. For the same compound, the Reduction came out at 25% in the test on Rattus norvegicus [13]; 56% with Rattus norvegicus [14]; 19% with Rattus norvegicus [15]; 32% in the test on Rattus norvegicus [16]; 26% in the test with Rattus norvegicus [17]; 22% in the test on Rattus norvegicus [18]. Also, the Reduction is given as 29% with Rattus norvegicus [19]; 35% with Rattus norvegicus [20]; 12% in the test with Rattus norvegicus [21]; 11% in the test on Rattus norvegicus [22]; 72% in the test on Rattus norvegicus [23]; 27% with Rattus norvegicus [24].
Consider `COc1ccc(CC2SC(=O)NC2=O)cc1C(=O)NCc1ccc(C(F)(F)F)cc1` (stereo not drawn), for which the IA result in test [25] was “inactive”.
Regarding `COc1ccc(CC(=O)O)cc1C(=O)NCc1ccc(C(F)(F)F)cc1`, the IA entry in [26], in [27] and in test [28] was “inactive” in each case.
A word on the pEC50: it is the negative decadic logarithm of the EC50, by convention in mol/L. Read a high pEC50 as a low EC50. As to `CC(C)(Oc1ccc(CCNC(=O)c2ccc(Cl)cc2)cc1)C(=O)O` [BEZAFIBRATE], the pEC50 in test [29] was below 3.84. Besides, the Reduction is 46% with Rattus norvegicus [2], 22% with Rattus norvegicus [8], 41% in the test with Rattus norvegicus [14] and 27% with Rattus norvegicus [20].
